ChEMBL document CHEMBL3085737, “Inducing secondary metabolite production by the endophytic fungus Fusarium tricinctum through coculture with Bacillus subtilis” (2013)

Legend:
Type in all cases: functional
Staphylococcus aureus [1] = assay: Antibacterial activity against multidrug and methicillin-resistant Staphylococcus aureus 25697 assessed as growth inhibition by broth microdilution method
Procedure, shortened: (§1)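 MIC by broth microdilution following CLSI guidelines. Inoculum made by direct colony suspension, giving 5 × 10^5 CFU/mL after the last dilution step. Compounds dosed from 10 mg/mL DMSO stocks up to 64 μg/mL top concentration, where final DMSO was 0.64%. Growth read as OD600 in a microtiter plate reader.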

Staphylococcus aureus [2] = assay: Antibacterial activity against Staphylococcus aureus ATCC 29213 assessed as growth inhibition by broth microdilution method
Procedure, shortened: (§2)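 MIC by broth microdilution following CLSI guidelines; inoculum made by direct colony suspension, 5 × 10^5 CFU/mL after the final dilution. Compounds were added from a 10 mg/mL DMSO stock, tested up to 64 μg/mL, giving 0.64% final DMSO at the top concentration. Growth was read as OD600 in a microtiter plate reader.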

Bacillus subtilis = assay: Antibacterial activity against Bacillus subtilis 168 trpC2 assessed as growth inhibition by broth microdilution method; conditions: subsp. subtilis str. 168; procedure, shortened: as §2
Enterococcus faecalis = assay: Antibacterial activity against multidrug and vancomycin-resistant Enterococcus faecalis UW 2689 assessed as growth inhibition by broth microdilution method; procedure, shortened: as §1
Pseudomonas aeruginosa = assay: Antibacterial activity against multidrug-resistant Pseudomonas aeruginosa B 63230 assessed as growth inhibition by broth microdilution method; procedure, shortened: as §1
Streptococcus pneumoniae = assay: Antibacterial activity against Streptococcus pneumoniae ATCC 49619 assessed as growth inhibition by broth microdilution method; procedure, shortened: as §2
Escherichia coli = assay: Antibacterial activity against Escherichia coli ATCC 25922 assessed as growth inhibition by broth microdilution method; procedure, shortened: as §2

SMILES	MIC (Staphylococcus aureus [1])	MIC (Staphylococcus aureus [2])	MIC (Bacillus subtilis)	MIC (Enterococcus faecalis)	MIC (Pseudomonas aeruginosa)	MIC (Streptococcus pneumoniae)	MIC (Escherichia coli)
C=C1NC(=O)C(C)C(CCC(C)C(=O)/C=C/C(C)=C/CCC(C)CCCCCC)OC(=O)C(CCC(N)=O)NC(=O)C(C)CNC1=O (stereo not drawn)	> 64 µg/mL	> 64 µg/mL	> 64 µg/mL	> 64 µg/mL	> 64 µg/mL	> 64 µg/mL	> 64 µg/mL
CC(=O)C[C@@H](O)Cc1cc2cc(O)cc(O)c2c(=O)o1	> 64 µg/mL	> 64 µg/mL	> 64 µg/mL	> 64 µg/mL	> 64 µg/mL	> 64 µg/mL	> 64 µg/mL
C[C@@H](O)C[C@@H](O)Cc1cc2cc(O)cc(O)c2c(=O)o1	> 64 µg/mL	> 64 µg/mL	> 64 µg/mL	> 64 µg/mL	> 64 µg/mL	> 64 µg/mL	> 64 µg/mL
Cc1cc(=O)cc(Cc2cc(O)cc(O)c2)o1	> 64 µg/mL	> 64 µg/mL	> 64 µg/mL	> 64 µg/mL	> 64 µg/mL	> 64 µg/mL	> 64 µg/mL
COC(=O)c1oc(=O)c2c(O)c3c(=O)cc(C)oc3cc2c1O	2 µg/mL	2 µg/mL	8 µg/mL	8 µg/mL	> 64 µg/mL	4 µg/mL	> 64 µg/mL
O=C(O)CNc1ccccc1C(=O)O	> 64 µg/mL	> 64 µg/mL	> 64 µg/mL	> 64 µg/mL	> 64 µg/mL	> 64 µg/mL	> 64 µg/mL
O=C(O)c1cn(C2CC2)c2cc(N3CCNCC3)c(F)cc2c1=O [CIPROFLOXACIN]	8 µg/mL	0.0625 µg/mL	0.16 µg/mL	16 µg/mL	16 µg/mL	0.25 µg/mL	
CC[C@H](C)[C@H]1C(=O)O[C@H](C(C)C)C(=O)N(C)[C@@H](C(C)C)C(=O)O[C@H](C(C)C)C(=O)N(C)[C@@H](C(C)C)C(=O)O[C@H](C(C)C)C(=O)N1C [ENNIATIN B1]	8 µg/mL	8 µg/mL	16 µg/mL	8 µg/mL	> 64 µg/mL	4 µg/mL	> 64 µg/mL
CC(C)[C@H]1C(=O)O[C@H](C(C)C)C(=O)N(C)[C@@H](C(C)C)C(=O)O[C@H](C(C)C)C(=O)N(C)[C@@H](C(C)C)C(=O)O[C@H](C(C)C)C(=O)N1C [ENNIATIN B]	> 64 µg/mL	> 64 µg/mL	> 64 µg/mL	> 64 µg/mL	> 64 µg/mL	16 µg/mL	> 64 µg/mL
CN(C)[C@@H]1C(O)=C(C(N)=O)C(=O)[C@@]2(O)C(O)=C3C(=O)c4c(O)cccc4[C@@](C)(O)[C@H]3C[C@@H]12 [TETRACYCLINE]	32 µg/mL	0.25 µg/mL	4 µg/mL	64 µg/mL	32 µg/mL	0.0625 µg/mL	0.5 µg/mL
CN[C@H](CC(C)C)C(=O)N[C@H]1C(=O)N[C@@H](CC(N)=O)C(=O)N[C@H]2C(=O)N[C@H]3C(=O)N[C@H](C(=O)N[C@H](C(=O)O)c4cc(O)cc(O)c4-c4cc3ccc4O)[C@H](O)c3ccc(c(Cl)c3)Oc3cc2cc(c3O[C@@H]2O[C@H](CO)[C@@H](O)[C@H](O)[C@H]2O[C@H]2C[C@](C)(N)[C@H](O)[C@H](C)O2)Oc2ccc(cc2Cl)[C@H]1O [VANCOMYCIN]			0.125 µg/mL		> 64 µg/mL	0.125 µg/mL	> 64 µg/mL
